From publication PMC3417325 (FEBS letters, 2010)
Ends that are not written are not given here.

B1: HD-5: human α-defensin stored in granules of Paneth cells (peptide, UniProt Q01523 20-94, looked up)
Defensin alpha 5: ESLQERADEATTQKQSGEDNQDLAISFAGNGLSALRTSGSQARATCYCRTGRCATRESLSGVCEISGRLYRLCCR
modifications: Defensin-5

Legend:
S. aureus = details: cited from earlier work
[1] = SPR, HNP1 peptides on soluble Lipid II immobilized on the chip surface; assay type: binding; details: peptide at 0.1, 1 or 10 µM, supplemental Figure 1
How it was run: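 The ligand was short-chain, water-soluble farnesyl (three-isoprene) Lipid II, made with M. flavus vesicles, C18 HPLC-purified and confirmed by mass spectrometry. Signals were corrected by subtracting a control flow-cell.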

[2] = ANTS/DPX leakage assay from LUVs
How it was run: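 LUVs (250 nm, 600 µM final lipid) were loaded with 12.5 mM ANTS and 45 mM DPX by freeze-thaw and 0.4-µm extrusion, then gel-filtered. Buffer was high-salt (5 mM HEPES, 100 mM NaCl, pH 7.4) or low-salt (10 mM NaCl). Twofold defensin dilutions were added, with a water blank and 0.25% Triton X-100 for 100%. Ex 353/Em 515 nm; % leakage = (Ft−F0)/(F100−F0)×100.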

[3] = system: Staphylococcus aureus ATCC 29213; assay type: cell-based; details: peptide 256 and 128 µg/ml, 15 min exposure, growth monitored 12 h

Row | Molecule | Activity against Gram-positive bacteria / bactericidal activity (S. aureus) | Binding of peptide to immobilized soluble Lipid II [1] | Leakage from LUVs with increasing content of POPG ([2]; POPC:POPG = 1:0, 3:2, 2:3, 0:1, HNP1 0.19 to 100 µg/ml, 1 h, triplicate) | Membrane activity (leakage from POPG LUVs) ([2]; POPG LUVs, panel of six α-defensins, high and low salt, over 24 h (Figure 1)) | Bacterial growth after exposure to HNP1 [3]
1 | HNP4: fourth α-defensin discovered in neutrophils (VCSCRLVFCRRTELRVGNCLIGGVSFTYCCTRV; disulfide (positions not given here); ends not checked; UniProt P12838 64-96, looked up) | ineffective against Gram-positive bacteria | – | – | – | –
2 | Human Neutrophil Peptide 1 [HNP1] | potently bactericidal | bound Lipid II dose-dependently | increasingly pronounced | reduced | bacterial growth did not measurably recover
3 | B1 | potently bactericidal | – | – | – | –
